# Assay results: ChEMBL document CHEMBL1125330, “N-substituted pyrazino[2,3-c][1,2,6]thiadiazine 2,2-dioxides. A new class of diuretics” (J Med Chem, 1992)
# Experiments:
# Settings in all cases: in vivo
# Rattus norvegicus [1] = species on record: Rattus norvegicus; assay: Mean urinary output in rats (Control/Drug treatment; value 23.3/29.9; format: ADME, organism-based, Urine
# Rattus norvegicus [2] = species on record: Rattus norvegicus; assay: Mean urinary output in rats (Control/Drug treatment value); value 24.0/36.5; format: ADME, organism-based, Urine
# Procedure, shortened: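 Water-loaded male Sprague-Dawley rats (HC/CFY, 175-200 g), eight per group, deprived of food and water 18 h. Single oral gavage of 20-25 mg/kg (some 10 mg/kg) in 1% CMC/0.1% Tween 80, then distilled water 2.5 mL/100 g bw po. Cumulative urine over 6 h in metabolic cages; mean mL/6 h/kg bw vs vehicle group.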
# Rattus norvegicus [3] = species on record: Rattus norvegicus; assay: Mean sodium excretion in rats (Control/Drug treatment value); value 0.52/2.02; format: ADME, organism-based
V (Rattus norvegicus [1]),V (Rattus norvegicus [2]),Na (Rattus norvegicus [3]),Compound
1.3,,,CCN1c2nc(C(F)(F)F)c(C(F)(F)F)nc2C(N)=NS1(=O)=O
,1.5,3.9,CCc1nc2c(nc1C)C(N)=NS(=O)(=O)N2C
